Reference: ChEMBL document CHEMBL3244308, “Potential antitumor agents. 22. Latentiated congeners of the 4'-(9-acridinylamino)methanesulfonanilides” (J Med Chem, 1977)

Key:
L1210 [1] = assay: Antitumor activity against mouse L1210 cells intraperitoneally xenografted in ip dosed C3H/DBA2 F1 hybrid mouse assessed as increase in host lifespan administered daily for 5 days starting 24 hrs post-tumor implantation; type: functional
Procedure, shortened: (§1)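 10⁵ L1210 cells implanted ip into 18.5-22.5-g C3H/DBA2 F1 mice. Daily ip treatment for 5 days from 24 h after implant, as water-soluble salts (methanesulfonate or hydrochloride) or as homogenized suspensions in aqueous methylcellulose. Groups of six mice. Read-out is increase in life span (T/C% − 100) at the optimum dose (maximal life-span increase, mg/kg/day); 50-day survivors counted.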

[2] = Lipophilic-hydrophilic balance, Rm of the compound by reversed-phase partition chromatography; type: physicochemical
Mus musculus = assay: Toxicity in ip dosed mouse assessed as optimum dose that providing maximum increase in life span administered qd for 1 to 5 days; type: organism-based; details: in vivo
Procedure, shortened: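 Mice were C3H/DBA2 F1 hybrids weighing 18.5-22.5 g. L1210 cells (10^5) were implanted ip or sc above the right axilla. Daily ip treatment began 24 h later and continued for 5 days (dq 1-5), given in water or as a homogenized suspension in aqueous methylcellulose. The optimum dose (mg/kg/day) is the one giving maximum life-span increase (T/C% - 100). Groups were six mice; 50-day survivors were counted.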

L1210 [3] = assay: Antitumor activity against mouse L1210 cells subcutaneously xenografted in ip dosed C3H/DBA2 F1 hybrid mouse assessed as increase in host lifespan administered daily for 5 days starting 24 hrs post-tumor implantation; type: functional
Procedure, shortened: as §1, with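 “implanted sc above the right axilla” for “implanted ip”, “ip dosing” for “ip treatment”, “salts” for “salts (methanesulfonate or hydrochloride)”, “mice. Increase” for “mice. Read-out is increase”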

SMILES | ILS (L1210 [1]) | Rm [2] | Activity (Mus musculus) | ILS (L1210 [3])
CCCCCCCCCCCCCCCCCC(=O)N(c1ccc(Nc2c3ccccc3nc3cc(NC(C)=O)ccc23)cc1)S(C)(=O)=O | 68% | 0.87 | 450 mg/kg | 39%
CCCC(=O)N(c1ccc(Nc2c3ccc([N+](=O)[O-])cc3nc3c(C)cccc23)cc1)S(C)(=O)=O | 71% | 0.31 | 50 mg/kg | 31%
CC(=O)N(c1ccc(Nc2c3ccc([N+](=O)[O-])cc3nc3c(C)cccc23)cc1)S(C)(=O)=O | 217% | -0.03 | 200 mg/kg | 188%
CCCCC(=O)N(c1ccc(Nc2c3ccccc3nc3cc([N+](=O)[O-])ccc23)cc1)S(C)(=O)=O | 91% | 0.32 | 26 mg/kg | 57%
CC(=O)N(c1ccc(Nc2c3ccccc3nc3cc([N+](=O)[O-])ccc23)cc1)S(C)(=O)=O | 138% | -0.08 | 50 mg/kg | 61%
CCC(=O)N(c1ccc(Nc2c3ccccc3nc3cc([N+](=O)[O-])ccc23)cc1)S(C)(=O)=O | 162% | 0.13 | 50 mg/kg | 57%
CCCCCC(=O)N(c1ccc(Nc2c3ccccc3nc3cc([N+](=O)[O-])ccc23)cc1)S(C)(=O)=O | 57% | 0.41 | 5 mg/kg | 39%
CS(=O)(=O)Nc1ccc(Nc2c3ccccc3nc3cc([N+](=O)[O-])ccc23)cc1 | 123% | -0.07 | 25 mg/kg | 43%
COc1cc(NS(C)(=O)=O)ccc1Nc1c2ccccc2nc2c(C)cccc12 | 111% | 0.11 | 6 mg/kg | 47%
CCC(=O)N(c1ccc(Nc2c3ccc([N+](=O)[O-])cc3nc3c(C)cccc23)cc1)S(C)(=O)=O | 81% | 0.2 | 50 mg/kg | 27%
CCCCCCC(=O)N(c1ccc(Nc2c3ccccc3nc3cc([N+](=O)[O-])ccc23)cc1)S(C)(=O)=O | 48% | 0.5 | 9 mg/kg | 41%
Cc1cccc2c(Nc3ccc(NS(C)(=O)=O)cc3)c3ccc([N+](=O)[O-])cc3nc12 | 113% | -0.01 | 100 mg/kg | 98%
CCCCCCCC(=O)N(c1ccc(Nc2c3ccccc3nc3cc([N+](=O)[O-])ccc23)cc1)S(C)(=O)=O | 62% | 0.61 | 10 mg/kg | 47%
CCCCCCCCC(=O)N(c1ccc(Nc2c3ccccc3nc3cc([N+](=O)[O-])ccc23)cc1)S(C)(=O)=O | 144% | 0.71 | 75 mg/kg | 61%
CC(=O)Nc1ccc2c(Nc3ccc(N(C(C)=O)S(C)(=O)=O)cc3)c3ccccc3nc2c1.Cl | 118% | -0.19 | 28 mg/kg | 43%
CCC(=O)N(c1ccc(Nc2c3ccccc3nc3cc(NC(C)=O)ccc23)cc1)S(C)(=O)=O.Cl | 135% | 0 | 40 mg/kg | 88%
CCC(=O)N(c1ccc(Nc2c3ccccc3nc3ccccc23)cc1)S(C)(=O)=O.Cl | 88% | 0.07 | 300 mg/kg | 56%
CCCCC(=O)N(c1ccc(Nc2c3ccccc3nc3ccccc23)cc1)S(C)(=O)=O.Cl | 68% | 0.34 | 400 mg/kg | 28%
Br.CCCCCCC(=O)N(c1ccc(Nc2c3ccccc3nc3ccccc23)cc1)S(C)(=O)=O | 61% | 0.54 | 150 mg/kg | 27%
COc1cc(N(C(C)=O)S(C)(=O)=O)ccc1Nc1c2ccccc2nc2ccccc12.Cl | 70% | 0.05 | 6 mg/kg | 33%
CCCC(=O)N(c1ccc(Nc2c3ccccc3nc3cc(NC(C)=O)ccc23)cc1)S(C)(=O)=O.Cl | 98% | 0.22 | 50 mg/kg | 62%
CCCCC(=O)N(c1ccc(Nc2c3ccccc3nc3cc(NC(C)=O)ccc23)cc1)S(C)(=O)=O.Cl | 89% | 0.36 | 80 mg/kg | 63%

SMILES | ILS (L1210 [1]) | Rm [2] | Activity (Mus musculus) | ILS (L1210 [3])
CCCCCC(=O)N(c1ccc(Nc2c3ccccc3nc3cc(NC(C)=O)ccc23)cc1)S(C)(=O)=O.Cl | 81% | 0.51 | 42 mg/kg | 43%
Br.CCCCCCC(=O)N(c1ccc(Nc2c3ccccc3nc3cc(NC(C)=O)ccc23)cc1)S(C)(=O)=O | 71% | 0.63 | 14 mg/kg | 47%
Br.CCCCCCCC(=O)N(c1ccc(Nc2c3ccccc3nc3cc(NC(C)=O)ccc23)cc1)S(C)(=O)=O | 83% | 0.69 | 22 mg/kg | 45%
Br.CCCCCCCCC(=O)N(c1ccc(Nc2c3ccccc3nc3cc(NC(C)=O)ccc23)cc1)S(C)(=O)=O | 143% | 0.72 | 45 mg/kg | 83%
Br.CCCCCCCCCC(=O)N(c1ccc(Nc2c3ccccc3nc3cc(NC(C)=O)ccc23)cc1)S(C)(=O)=O | 98% | 0.76 | 50 mg/kg | 65%
Br.CCCCCCCCCCC(=O)N(c1ccc(Nc2c3ccccc3nc3cc(NC(C)=O)ccc23)cc1)S(C)(=O)=O | 64% | 0.79 | 30 mg/kg | 39%
Br.CCCCCCCCCCCC(=O)N(c1ccc(Nc2c3ccccc3nc3cc(NC(C)=O)ccc23)cc1)S(C)(=O)=O | 72% | 0.81 | 30 mg/kg | 41%
CC(=O)Nc1ccc2c(Nc3ccc(N(C(=O)C(C)C)S(C)(=O)=O)cc3)c3ccccc3nc2c1.Cl | 93% | 0.29 | 50 mg/kg | 57%
CCC(C)C(=O)N(c1ccc(Nc2c3ccccc3nc3cc(NC(C)=O)ccc23)cc1)S(C)(=O)=O.Cl (stereo not given) | 68% | 0.38 | 50 mg/kg | 31%
COC(=O)N(c1ccc(Nc2c3ccccc3nc3ccccc23)cc1)S(C)(=O)=O.Cl | 67% | 0.07 | 250 mg/kg | 36%
CCCCCCCCC(=O)N(c1ccc(Nc2c3ccccc3nc3cc(N)ccc23)cc1)S(C)(=O)=O.Cl | 64% | 0.59 | 2.5 mg/kg | 
CN(C)/N=N/c1ccc2c(Nc3ccc(NS(C)(=O)=O)cc3)c3ccccc3nc2c1.Cl | 110% | 0.22 | 8 mg/kg | 38%
CCCN(C)/N=N/c1ccc2c(Nc3ccc(NS(C)(=O)=O)cc3)c3ccccc3nc2c1.CS(=O)(=O)O | 98% | 0.47 | 15 mg/kg | 27%
COc1cc(NS(C)(=O)=O)ccc1Nc1c2ccccc2nc2cc(/N=N/N(C)C)ccc12.Cl | 141% | 0.38 | 10 mg/kg | 34%
CCCN(C)/N=N/c1ccc2c(Nc3ccc(NS(C)(=O)=O)cc3OC)c3ccccc3nc2c1.CS(=O)(=O)O | 100% | 0.65 | 15 mg/kg | 59%
CCN(CC)/N=N/c1ccc2c(Nc3ccc(NS(C)(=O)=O)cc3)c3ccccc3nc2c1.CS(=O)(=O)O | 96% |  | 25 mg/kg | 28%
CS(=O)(=O)Nc1ccc(Nc2c3ccccc3nc3cc(N=[N+]=[N-])ccc23)cc1.Cl | 216% | -0.02 | 16 mg/kg | 64%
COc1cc(NS(C)(=O)=O)ccc1Nc1c2ccccc2nc2cc(N=[N+]=[N-])ccc12.Cl | 118% | 0.14 | 8 mg/kg | 47%
CC(=O)Nc1ccc2c(Nc3ccc(NS(C)(=O)=O)cc3)c3ccccc3nc2c1 | 114% | -0.12 | 13 mg/kg | 33%
CS(=O)(=O)Nc1ccc(Nc2c3ccccc3nc3ccccc23)cc1 | 107% | 0 | 45 mg/kg | 28%
COc1cc(NS(C)(=O)=O)ccc1Nc1c2ccccc2nc2ccccc12 [AMSACRINE] | 114% | 0.18 | 6.7 mg/kg | 27%
